# Measurements as given in PubChem BioAssay.
# Activity calls are given as the source filed them.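 The calls were made as follows, unless noted: active = inhibition above 20% together with a positive visual image hit; inconclusive = visual image hit but inhibition not above 20%; inactive = no visual image hit.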
# Legend:
# [1] = inhibitors of TNFa-induced NFkB p65 translocation, primary screen, imaging, HUVEC, MLSMR starter and 10KST1 sets (AID 438); settings: HUVEC TNFa-induced p65 nuclear translocation; cell count: measured here: nuclei count (cytotoxicity indicator), at 2.08 µM; inhibition: at 2 µM, stronger effect = higher value, 0% TNFa-plus-vehicle, 100% no-TNFa wells;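 also: compound added about 3h40 before a 20 min TNFalpha stimulation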;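 as to inhibition: signal is the nuclear over cytoplasmic p65 intensity ratio per well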
# [2] = inhibitors of mutant huntingtin aggregation, primary screen, imaging, exon1htt(103Q)mCFP cells, high-content imaging (AID 483;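 active = visual image review flags a hit and inhibition of aggregation exceeds 20%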;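 also: compound exposure lasted 3 days before fixation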;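 as to nuclei count: percent of the per-plate median nuclei count of sample wells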); settings: exon1htt(103Q)mCFP cell line, aggregate imaging, at 2 µM; inhibition of aggregation: stronger effect = higher value; nuclei count: measured here: cell count, toxicity
# [3] = inhibitors of E-selectin induction by TNFa, primary screen, imaging, HUVEC, immunofluorescence, MLSMR starter and 10KST1 sets (AID 487;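 active = visually confirmed hit in the image check and inhibition above 20%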;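 as to inhibition: signal is fraction of cell area covered by stained E-selectin grains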;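 as to nuclei count: 100% = median nuclei count of all wells on the same plate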); settings: HUVEC TNFalpha-induced E-selectin immunofluorescence imaging, at 2 µM; inhibition: stronger effect = higher value; nuclei count: measured here: cell number, toxicity
# [4] = molecular target: Voltage-gated potassium channel subunit beta-2 (Rattus norvegicus) (UniProt P62483); experiment: KvBeta enzyme negative modulators, primary screen, biochemical, NADPH fluorescence (AID 622;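 active = fluorescence slope higher than the sample average by over 3 SD, cut at about -0.22 in these data, passing the limit was not always enough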;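 also: slope of raw intensity against log time taken from 70 to 1610 s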); settings: recombinant KvBeta, 4-cyanobenzaldehyde reduction, at 10 µM, stronger effect = higher value
# Sequence of Voltage-gated potassium channel subunit beta-2 (Rattus norvegicus) (P62483 whole entry, looked up): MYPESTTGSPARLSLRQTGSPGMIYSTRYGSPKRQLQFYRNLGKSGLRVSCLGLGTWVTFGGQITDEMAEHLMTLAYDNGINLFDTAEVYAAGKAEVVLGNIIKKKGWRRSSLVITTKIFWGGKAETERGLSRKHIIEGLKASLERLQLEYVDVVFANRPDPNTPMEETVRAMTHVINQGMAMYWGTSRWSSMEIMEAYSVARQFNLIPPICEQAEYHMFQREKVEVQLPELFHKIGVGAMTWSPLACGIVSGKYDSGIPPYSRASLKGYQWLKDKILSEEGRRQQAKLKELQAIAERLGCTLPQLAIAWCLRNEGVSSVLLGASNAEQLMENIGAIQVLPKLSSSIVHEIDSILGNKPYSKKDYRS
# [5] = molecular target: Voltage-gated potassium channel subunit beta-2 (Rattus norvegicus) (UniProt P62483); experiment: KvBeta positive modulators, primary screen, biochemical, NADPH fluorescence (AID 623;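 active = NADPH fluorescence slope more negative than the mean of all samples by about 3 SD, 99.7% confidence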;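 also: fluorescence intensity change per second fitted from 20 to 320 s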); settings: Recombinant KvBeta, NADPH fluorescence decrease slope, 10 min; at 10 µM; stronger effect = lower value
# [6] = molecular target: Muscarinic acetylcholine receptor M4 (Homo sapiens) (UniProt P08173); experiment: compounds altering M4/GIRK thallium flux, either direction, primary screen, M4 allosteric agonist project, cell-based, HEK293 M4/GIRK, BTC-AM (AID 625;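 active = fluorescence slope after compound addition differing from the mean of all tested samples at 99.7% confidence, mostly higher but some lower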;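 also: thallium influx through GIRK channels coupled to M4 in HEK293 cells with BTC-AM dye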); settings: at 10 µM, actives lie on both sides
# Sequence of Muscarinic acetylcholine receptor M4 (Homo sapiens) (P08173 whole entry, looked up): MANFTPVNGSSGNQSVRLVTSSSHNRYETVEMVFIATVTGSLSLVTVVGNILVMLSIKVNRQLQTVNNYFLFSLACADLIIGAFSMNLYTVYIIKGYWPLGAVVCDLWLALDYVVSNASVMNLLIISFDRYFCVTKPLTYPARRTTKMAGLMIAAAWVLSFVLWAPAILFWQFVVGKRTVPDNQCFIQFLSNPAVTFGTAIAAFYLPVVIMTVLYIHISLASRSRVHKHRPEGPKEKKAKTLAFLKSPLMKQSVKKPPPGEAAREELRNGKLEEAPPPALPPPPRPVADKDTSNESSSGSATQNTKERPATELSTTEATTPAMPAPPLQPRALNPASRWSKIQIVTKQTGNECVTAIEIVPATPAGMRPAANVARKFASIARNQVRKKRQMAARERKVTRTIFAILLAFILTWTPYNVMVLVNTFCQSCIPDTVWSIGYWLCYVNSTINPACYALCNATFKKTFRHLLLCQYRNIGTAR
# Method in brief: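 Assay system: HEK293 cells with M4 receptor and GIRK channels / Controls: carbachol and DMSO controls / Schedule: 1 h dye loading, 2 min kinetic read / Technique: kinetic fluorescence with BTC-AM dye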
# [7] = inhibitors of Sendai virus-induced IRF3 signaling, primary screen, TLR/RLR signaling modifier project, cell-based, Sendai virus stimulus, luciferase, 10K MLSCN set (AID 602276;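 active = inhibition at or above 50% at 10 µM; inactive = inhibition below 50%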;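 also: firefly luciferase from ISG56 promoter only with Renilla not read in this screen; 0% = Sendai virus plus DMSO and 100% = medium plus DMSO without virus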); settings: HEK293 RL24 IRF3 luciferase reporter, at 10 µM, stronger effect = higher value
# [8] = inhibitors of poly I:C-induced TLR3 signaling, primary screen, cell-based, poly I:C stimulus, luciferase, 10K MLSCN set (AID 602277;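 active = inhibition of the reporter signal at or above 50%; inactive = inhibition below 50%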); settings: HEK293-TLR3 RL24 IRF3 luciferase reporter, at 10 µM, stronger effect = higher value
Compound,cell count [1],inhibition [1],inhibition of aggregation [2],nuclei count [2],inhibition [3],nuclei count [3],fluorescence slope [4],NADPH fluorescence slope [5],fluorescence slope [6],inhibition [7],inhibition [8]
CCOc1cc(C(=O)NCC2CCCO2)cc(OCC)c1OCC (stereo not drawn),430,-9.3% (inactive),-3.9% (inactive),106%,-133% (inactive),102%,-0.213 (inactive),-3.4e-05 (inactive),0.00818 (inactive),15.1% (inactive),9.52% (inactive)
COc1ccc(-c2cn3c(C)c(C(=O)Nc4cc(NC(C)=O)ccc4OC)sc3n2)cc1,693,7.3% (inactive),-40.3% (inactive),59%,-116% (inactive),118%,-0.166 (inactive),-6.9e-06 (inactive),0.00656 (inactive),42.7% (inactive),26.4% (inactive)
O=C(CSc1nc(-c2ccco2)cc(C(F)(F)F)n1)N1CCCc2ccccc21,700,0% (inactive),3.1% (inactive),104%,-20.9% (inactive),114%,-0.585 (inactive),-2.5e-05 (inactive),0.00488 (inactive),19% (inactive),13.4% (inactive)
CCCC(CCC)n1[nH]c(=O)c2c(C)cc(C)nc21,357,3.8% (inactive),7.5% (inactive),105%,-29.5% (inactive),114%,-0.47 (inactive),3.6e-05 (inactive),0.00554 (inactive),3.13% (inactive),4.22% (inactive)
Cc1nn(Cc2ccccc2Cl)c(C)c1NC(=O)C1C2CCC(O2)C1C(=O)O (stereo not drawn),625,7.7% (inactive),0.3% (inactive),101%,16.3% (inactive),96.3%,-0.494 (inactive),-3.1e-05 (inactive),0.00475 (inactive),-10.5% (inactive),-23.8% (inactive)
Cc1ccc(C)c(N2CCN(C(=O)c3ccc(CS(=O)(=O)c4ccccc4C)o3)CC2)c1,555,-15.1% (inactive),12.7% (inactive),95.8%,-45.9% (inactive),125%,-0.555 (inactive),4.4e-05 (inactive),0.00481 (inactive),11.1% (inactive),45.6% (inactive)
COc1cccc(OC)c1C(=O)Nc1ccc(CN2CCCCC2)cc1,640,-2.4% (inactive),-16.7% (inactive),71.4%,-32.5% (inactive),98.8%,-0.425 (inactive),-3.1e-06 (inactive),0.00659 (inactive),13.4% (inactive),23.2% (inactive)
COC(=O)C1=C(C)NC(C)=C(C(=O)OC)C1c1cc2cc(C)ccc2[nH]c1=O,509,11.1% (inactive),-7.7% (inactive),102%,-103% (inactive),136%,-0.493 (inactive),-2.9e-05 (inactive),0.00508 (inactive),18.9% (inactive),30.9% (inactive)
c1ccc(Cn2nnc3c(N4CCC5(CC4)OCCO5)ncnc32)cc1,382,-1.3% (inactive),0.3% (inactive),103%,-346% (inactive),144%,-0.522 (inactive),-5.2e-05 (inactive),0.00535 (inactive),3.41% (inactive),6.57% (inactive)
COc1ccc(C(=O)N2CCOCC2)cc1Br,406,-7.6% (inactive),5.4% (inactive),90.8%,-24.6% (inactive),108%,-0.49 (inactive),3.2e-05 (inactive),0.0055 (inactive),-0.192% (inactive),-3.39% (inactive)
Cc1cc(NC(=O)c2cc(-c3ccco3)on2)n(-c2ccccc2)n1,326,6.8% (inactive),6.4% (inactive),105%,-56.3% (inactive),121%,-0.466 (inactive),-2.4e-05 (inactive),0.00551 (inactive),17.5% (inactive),12.9% (inactive)
COc1cccc(OC)c1C(=O)N1CCN(S(=O)(=O)c2ccccc2)CC1,437,1.4% (inactive),-1.7% (inactive),105%,-13.1% (inactive),102%,-0.531 (inactive),-6.4e-05 (inactive),0.00446 (inactive),-2.45% (inactive),19.4% (inactive)
CCOC(=O)c1c(NC(=O)CSc2nnc(-c3cccnc3)o2)sc(C)c1C,431,-13.1% (inactive),24.3% (inactive),73.6%,-15% (inactive),98.1%,-0.484 (inactive),4.4e-06 (inactive),0.00591 (inactive),3.63% (inactive),16.6% (inactive)
COC(=O)c1cccc(NC(=O)C2COc3ccccc3O2)c1C (stereo not drawn),349,-3.3% (inactive),13.6% (inactive),102%,-10.1% (inactive),96.5%,-0.508 (inactive),-1.7e-05 (inactive),0.0049 (inactive),-2.98% (inactive),-15.7% (inactive)
CC(C)(C)OC(=O)N1CCN(c2ccc(NC(=O)c3cc4ccccc4oc3=O)cc2)CC1,409,4.4% (inactive),-4.1% (inactive),110%,-52.6% (inactive),107%,-0.582 (inactive),-4.9e-05 (inactive),0.0076 (inactive),16.2% (inactive),-11.3% (inactive)
CCC(=O)N1CCc2cc(S(=O)(=O)CCC(=O)Nc3c(C)n(C)n(-c4ccccc4)c3=O)ccc21,598,7.7% (inactive),-10.8% (inactive),116%,-110% (inactive),121%,-0.434 (inactive),0.000106 (inactive),0.00486 (inactive),2.43% (inactive),13.1% (inactive)
O=S(=O)(c1ccc(Br)s1)N1CCCCC1,479,-1.6% (inactive),-18.8% (inactive),100%,0.6% (inactive),106%,-0.615 (inactive),4.4e-05 (inactive),0.00346 (inactive),5.16% (inactive),9.33% (inactive)
CCOc1ccc(-c2noc(-c3ccncc3)n2)cc1OCC,807,1.7% (inactive),33.6% (inactive),106%,-21.2% (inactive),117%,-0.533 (inactive),4e-05 (inactive),0.023 (active),4.12% (inactive),-4.62% (inactive)
CSc1nsc(SCC(=O)N2CCc3ccccc32)n1,296,-3.5% (inactive),22.6% (inactive),83.6%,-98.3% (inactive),112%,-0.451 (inactive),1.5e-05 (inactive),0.005 (inactive),5.46% (inactive),-2.99% (inactive)
CCCC1CCC(C(=O)Nn2c(C)nc3ccccc3c2=O)CC1 (stereo not drawn),340,0% (inactive),-13.5% (inactive),73.2%,11.4% (inactive),79%,-0.472 (inactive),-2.4e-05 (inactive),0.00445 (inactive),15.6% (inactive),18.5% (inactive)
CC(C)CCn1c(N)c(S(=O)(=O)c2cccs2)c2nc3ccccc3nc21,652,2% (inactive),0% (inactive),105%,-67.7% (inactive),124%,-0.398 (inactive),1.8e-05 (inactive),0.00628 (inactive),8.07% (inactive),-1.32% (inactive)
COCCNC(=O)CSc1nc(-c2ccc(OC)c(OC)c2)cc(C(F)(F)F)n1,430,3.4% (inactive),-8.2% (inactive),104%,-34.3% (inactive),115%,-0.445 (inactive),-0.000127 (inactive),0.00332 (inactive),17.7% (inactive),14.6% (inactive)
Cc1ccccc1NS(=O)(=O)c1ccc(NC(=O)c2ccco2)cc1,349,1.1% (inactive),5.8% (inactive),94.7%,-24.6% (inactive),119%,-0.587 (inactive),1.9e-07 (inactive),0.00578 (inactive),15.3% (inactive),13.6% (inactive)
Cc1csc(OCc2ccc(C#N)cc2)n1,636,-4.4% (inactive),-1.8% (inactive),97.8%,-4.8% (inactive),114%,-0.6 (inactive),-3.4e-05 (inactive),0.0082 (inactive),7.71% (inactive),5.79% (inactive)
c1ccc(-c2cn3cccnc3n2)cc1,746,-0.7% (inactive),12.5% (inactive),92.7%,-66.8% (inactive),123%,-0.0209 (active),-3.7e-06 (inactive),0.00503 (inactive),-12.5% (inactive),-40.2% (inactive)
CC(C(=O)Oc1ccc2c(c1)OCO2)N1C(=O)c2ccccc2C1=O (stereo not drawn),790,-10.1% (inactive),9.8% (inactive),104%,-33.5% (inactive),101%,-0.609 (inactive),-2.3e-05 (inactive),0.00538 (inactive),23.3% (inactive),27.7% (inactive)
Cn1nc(C(=O)Nc2cccc(C(F)(F)F)c2)ccc1=O,357,9.9% (inactive),-1.2% (inactive),100%,-46.7% (inactive),104%,-0.576 (inactive),4e-05 (inactive),0.00652 (inactive),5.35% (inactive),-5.97% (inactive)
Cc1ccc(CN2C(=O)CCC2C(=O)NCC2CCCO2)cc1 (stereo not drawn),317,10.5% (inactive),-27.2% (inactive),91%,-16.2% (inactive),97.8%,-0.556 (inactive),-2.2e-05 (inactive),0.0066 (inactive),-7.7% (inactive),1.56% (inactive)
